Most compounds without a hit are left out; they make up all but 2.9% or so of the library.
ADAM17 inh = inhibits human ADAM17; recombinant ADAM17, EDANS/DABCYL FRET peptide cleavage; inhibition, % at 6.95 µM; 0.83% of 370,000 active; AID 720648;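 active = inhibition above the mean of compounds lying between control limits plus 3 SD, set per campaign, cut at about 8.5% in these data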;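 also: 0% = DMSO-only wells as the low control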
Arr AP2 block = blocks beta-arrestin peptide binding to AP2 adaptin | FITC-arrestin peptide / GST-AP2 beads, flow cytometry; AP2 beta2 appendage carries R879A mutation | inhibition, % at 10 µM | 0.31% of 340,000 active | AID 504490;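 active = inhibition above a set limit, near 3 SD of compounds lacking own fluorescence, cut at about 54% in these data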;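 also: plate controls were DMSO wells for no effect and 5 µM unlabelled arrestin peptide for full effect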
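Material – AP2 appendage R879A on GSH beads · Buffer or medium – PBS with 0.05% Tween 20 and 0.1% BSA · Probe or stimulus – fluorescein-tagged arrestin peptide at 50 nM final · Incubation – compound with beads 12 min RT, then probe 1 h RT · Detection – high-throughput flow cytometry of beads, ex 488, em 535 nm · Evaluation – percent response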
CendR NRP1 mod = modulators of CendR peptide binding to human neuropilin-1; O14786; FAM-RPARPAR peptide binding to NRP-1, fluorescence polarization; inhibition, % at 25 µM; 0.85% of 360,000 active; AID 602438;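 active = inhibition or corrected inhibition above about 18%, plus a signal ratio from 0.5 to 1.5, limit read from the data, passing the limit was not always enough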
Target sequence (O14786 whole entry, looked up): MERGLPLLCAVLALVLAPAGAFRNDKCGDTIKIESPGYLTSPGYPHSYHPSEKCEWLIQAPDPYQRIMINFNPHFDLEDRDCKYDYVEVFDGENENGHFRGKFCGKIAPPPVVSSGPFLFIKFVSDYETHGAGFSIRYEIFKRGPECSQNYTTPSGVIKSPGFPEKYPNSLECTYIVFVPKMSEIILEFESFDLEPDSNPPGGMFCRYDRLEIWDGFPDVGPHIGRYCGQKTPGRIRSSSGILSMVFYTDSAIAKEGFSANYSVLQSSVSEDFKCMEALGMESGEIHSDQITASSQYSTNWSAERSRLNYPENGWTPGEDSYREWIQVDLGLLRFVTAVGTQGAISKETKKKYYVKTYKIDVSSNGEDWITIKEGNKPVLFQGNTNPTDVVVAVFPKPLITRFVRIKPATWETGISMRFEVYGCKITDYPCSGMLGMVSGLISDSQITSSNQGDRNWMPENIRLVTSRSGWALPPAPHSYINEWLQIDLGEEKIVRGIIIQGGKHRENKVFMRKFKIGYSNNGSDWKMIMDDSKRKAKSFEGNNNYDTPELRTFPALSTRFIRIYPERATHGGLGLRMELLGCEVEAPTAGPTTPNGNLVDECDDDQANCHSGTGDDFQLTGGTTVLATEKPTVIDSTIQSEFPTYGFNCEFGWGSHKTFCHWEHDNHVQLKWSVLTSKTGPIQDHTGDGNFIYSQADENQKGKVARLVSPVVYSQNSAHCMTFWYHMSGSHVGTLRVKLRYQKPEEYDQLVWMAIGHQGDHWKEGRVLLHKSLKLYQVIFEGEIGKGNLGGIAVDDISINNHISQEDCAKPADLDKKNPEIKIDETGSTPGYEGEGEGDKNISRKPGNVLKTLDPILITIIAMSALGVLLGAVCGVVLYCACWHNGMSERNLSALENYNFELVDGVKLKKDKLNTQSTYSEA
CaV13 FRET inh = Disruptors of the CACNA1D IQ motif to Ca2+-dependent inactivation inhibitor domain association, primary screening, Förster resonance energy transfer in intact living …; 0.098% of 340,000 active; inhibition, % at 12.3 µM; HEK cells, CFP/YFP FRET ICDI-IQ, plate reader, 10 min; percent FRET-ratio fall versus neutral wells;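 active = mean replicate inhibition of at least 30% and at least 1% of replicates passing that level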;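 also: 0% = median of the neutral control wells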
FAS TE block = blocks the thioesterase domain of human fatty acid synthase; P49327; recombinant FAS-TE, OMFH fluorogenic substrate, fluorescence endpoint; inhibition, % at 15 µM; 0.67% of 360,000 active;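 active = compounds whose normalised, plate-corrected inhibition of enzyme fluorescence in the single-dose primary screen is 50% or more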;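 also: 0% = DMSO with enzyme and 100% = substrate without enzyme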
ADAM10 inh = inhibits human ADAM10. O14672. recombinant ADAM10, EDANS/DABCYL FRET peptide cleavage, 3 h. inhibition, % at 7 µM. 0.62% of 370,000 active;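 active = inhibition above a per-campaign cutoff equal to the mean of compounds falling between control-based bounds plus 3 SD, cut at about 20% in these data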;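 also: 0% = DMSO wells while the 100% control is not disclosed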
ADAM10 counter = ADAM10 inhibition, counter-screen for ADAM17 exosite hits; shares compounds with ADAM17 inh; recombinant ADAM10, EDANS/DABCYL FRET peptide cleavage, 3 h; inhibition, % at 6.95 µM; 47% of 2,900 active;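 active = mean inhibition over the triplicate runs exceeds the activity threshold set in the earlier primary screen, cut at about 20% in these data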;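 also: 0% = DMSO wells and 100% = marimastat wells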
ADAM17 confirm = human ADAM17 inhibition, confirmation. recombinant ADAM17, EDANS/DABCYL QFRET peptide cleavage. 65% of 2,900 active. shares compounds with ADAM17 inh. inhibition, % at 6.95 µM;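 active = mean inhibition across replicates above the hit cutoff set in the primary screen, cut at about 8.5% in these data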;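 also: 0% = DMSO wells and 100% = marimastat wells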
Active calls of the source: *.

Screening N#Cc1ccc(C23CC4(C2)[C@H](CN(Cc2ccc(-c5ccccc5)cc2)[C@@H]4c2ccccc2)C3c2ccc(Cl)nc2)cc1 (some centres undefined) returned ADAM17 inh 12.6*, Arr AP2 block 1.8, CendR NRP1 mod 17.5, CaV13 FRET inh -4.5, FAS TE block 27.6, ADAM10 inh 18.3, ADAM10 counter -1.1 and ADAM17 confirm 4.5.
Screening COC(=O)c1cc2c(c3c4cc(OC)ccc4n(S(=O)(=O)c4ccc(C)cc4)c13)C(=O)N(Cc1ccccc1)C2 returned ADAM17 inh -2.9, CaV13 FRET inh -3.8 and ADAM10 inh -7.8.
Screening CCOC(=O)N1CCC(=NNC(N)=O)C1 returned ADAM17 inh -6.7, CendR NRP1 mod -5.5, CaV13 FRET inh -9.4, FAS TE block -8.9 and ADAM10 inh -9.5.
For CCN(CC)c1ccc(C=Nn2c(C)nnc2C)cc1 the results were ADAM17 inh -3.0 and ADAM10 inh -28.2.
Screening COC(=O)c1cc(NC(=O)NC2CCCCN(Cc3cccc(Cl)c3)C2=O)cc(C(=O)OC)c1 (centres undefined) returned ADAM17 inh -0.6 and ADAM10 inh -6.6.
Screening COc1cc(/C=C/C(=O)OCC(=O)c2c[nH]c3ccccc23)ccc1OC(F)F returned ADAM17 inh 9.4*, Arr AP2 block -1.6, CendR NRP1 mod 8.2, CaV13 FRET inh -3.3, FAS TE block -1.2, ADAM10 inh 12.9, ADAM10 counter 21.3* and ADAM17 confirm 17.9*.
`Cc1cccc(/C(N)=N/OC(=O)N2CCOCC2)c1` gave ADAM17 inh 12.7*, Arr AP2 block 33.2, CendR NRP1 mod 2.0, FAS TE block -3.7, ADAM10 inh 1.8, ADAM10 counter 14.4 and ADAM17 confirm 12.5*.
`COc1ccccc1CN(C)C[C@@H]1OCc2cnnn2CCCC(=O)N([C@H](C)CO)C[C@H]1C` gave ADAM17 inh 8.7*, CendR NRP1 mod -8.1, CaV13 FRET inh -9.2, FAS TE block -5.6, ADAM10 inh 0.4, ADAM10 counter -1.7 and ADAM17 confirm -1.0.
For O=c1oc2ccc(NS(=O)(=O)c3cccc4cccnc34)cc2s1 the results were ADAM17 inh 11.8*, Arr AP2 block -11.4, CendR NRP1 mod 2.6, CaV13 FRET inh -3.0, FAS TE block 17.9, ADAM10 inh 3.6, ADAM10 counter 5.6 and ADAM17 confirm 7.2.
For O=C1C=CC(O)C2(CO)OC12 (centres undefined) the results were ADAM17 inh -3.9, CendR NRP1 mod -10.3, CaV13 FRET inh -6.0, FAS TE block -7.6 and ADAM10 inh -3.5.
Cc1cccc(C)c1-n1nnnc1C(c1ccccc1)N1CCN(C/C=C/c2ccccc2)CC1 (centres undefined) was read as ADAM17 inh 9.4*, CendR NRP1 mod 5.9, CaV13 FRET inh -4.8, FAS TE block 21.7, ADAM10 inh 14.2, ADAM10 counter 10.5 and ADAM17 confirm 10.5*.
Screening CCC(C)[C@H](N)c1nnc(SCC(=O)c2ccc(Cl)cc2)o1 (some centres undefined) returned ADAM17 inh 9.2*, Arr AP2 block -4.5, CendR NRP1 mod -10.4, CaV13 FRET inh -3.4, FAS TE block -3.3, ADAM10 inh 14.6, ADAM10 counter -7.8 and ADAM17 confirm -0.3.
Screening CNC(=O)N(C1=NCC(C)(C)S1)c1ccc(F)c(Cl)c1 returned ADAM17 inh 9.2*, Arr AP2 block 26.3, CendR NRP1 mod -0.5, CaV13 FRET inh -10.2, FAS TE block 8.6, ADAM10 inh 11.1, ADAM10 counter 8.5 and ADAM17 confirm 5.8.
CCN(CC(=O)Nc1c(F)cccc1F)C(=O)c1ccc(S(=O)(=O)N2CCCCCC2)cc1 was read as ADAM17 inh 0.1, Arr AP2 block -9.4, CendR NRP1 mod 14.1, CaV13 FRET inh -5.3, FAS TE block -4.9 and ADAM10 inh 5.1.
O=C(c1cccc(C(F)(F)F)c1)N1CCC(=O)N(C(CO)Cc2ccccc2)CC1 (centres undefined) was read as ADAM17 inh 0.4, Arr AP2 block 15.5, CendR NRP1 mod 7.1, CaV13 FRET inh -4.9, FAS TE block -14.6 and ADAM10 inh 3.4.
Screening CC(C)N1CCOC1c1ccccc1 (centres undefined) returned ADAM17 inh -5.5, Arr AP2 block 34.5, CendR NRP1 mod 10.3, CaV13 FRET inh -6.0, FAS TE block -4.7 and ADAM10 inh -15.2.
O=c1c2[nH]cnc2n(-c2ccccc2)c(=O)n1Cc1ccccc1 was read as ADAM17 inh -8.9, Arr AP2 block -7.7, CendR NRP1 mod -8.1, CaV13 FRET inh -17.7, FAS TE block -2.2 and ADAM10 inh 8.7.
Screening Cc1ccc(Cn2cc(S(=O)(=O)c3ccc(C(C)C)cc3)c(=O)c3cc4c(cc32)OCO4)cc1 returned ADAM17 inh 2.5, Arr AP2 block 14.7, CendR NRP1 mod 3.5, CaV13 FRET inh -4.1, FAS TE block 11.4 and ADAM10 inh -2.2.
For O=C(NC(Cc1nn[nH]n1)C(=O)OCc1ccccc1)OCc1ccccc1 (centres undefined) the results were ADAM17 inh -2.4, CendR NRP1 mod -2.7, CaV13 FRET inh -19.0, FAS TE block -7.7 and ADAM10 inh -12.5.
For COc1cc(F)ccc1-c1csc(C(C)(O)c2ccccc2)n1 (centres undefined) the results were ADAM17 inh 10.1*, CendR NRP1 mod 3.9, CaV13 FRET inh -10.9, FAS TE block 16.0, ADAM10 inh 18.3, ADAM10 counter 23.8* and ADAM17 confirm 11.4*.
CCOc1ccc(N(CC(=O)NN=C2CCN(C)CC2)S(C)(=O)=O)cc1 was read as ADAM17 inh 8.7*, Arr AP2 block 22.9, CendR NRP1 mod 7.4, CaV13 FRET inh -3.4, FAS TE block -8.4, ADAM10 inh 11.6, ADAM10 counter -2.7 and ADAM17 confirm -0.6.
